Results on 3 molecules are retold here after ChEMBL document CHEMBL5252510, “A Novel Potent Oral Series of VEGFR2 Inhibitors Abrogate Tumor Growth by Inhibiting Angiogenesis” (J Med Chem, 2016).

The source made the active and inactive calls. The calls are words filed in the database; no cut-off is given here.

As usually defined, the Tmax is the time from dosing to the highest level. By bioavailability is commonly meant the share of a dose that reaches the circulation, judged against a reference dose that is usually intravenous.

In one data set the test system is B16-BL6. Nature of the data set: Antitumor activity against mouse B16-BL6 cells implanted in C57BL/6jNpa mouse assessed as primary tumor growth inhibition by measuring T/C ratio at 1 mg/kg, po qd started on day 7 post implantation measured after 21 days. The following applies: time 7-21 day.
A short description of data set [1]: Tmax in OFA rat at 3 mg/kg, po measured upto 24 hrs by HPLC/UV analysis. Particulars: in vivo. The class given is ADME, organism-based. A digest of the protocol: (§1)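 Female OFA rats, femoral artery/vein catheterized and recovered 96 h. Oral gavage of a micronized suspension in 0.5 % carboxymethyl cellulose at 25 or 3 mg/kg. Bioavailability taken against femoral-vein iv dosing. Plasma sampled 5 min–24 h (9 time points).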

Data set [2] can be described thus: Dose normalized AUC(0 to infinity) in OFA rat at 25 mg/kg, po measured upto 24 hrs by HPLC/UV analysis. It counts as ADME, organism-based. Particulars: in vivo. A digest of the protocol:
as §1

Data set [3] deals with RAF proto-oncogene serine/threonine-protein kinase (Homo sapiens) (UniProt P04049). As to the kind of experiment: Inhibition of human recombinant GST-fused cRAF expressed in baculovirus expression system using poly-Glu-Tyr (4:1) as substrate measured after 10 mins in presence of gamma-[33P]-ATP by scintillation counting analysis. In short, it runs like this: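 GST-fused kinase domains were expressed in baculovirus and purified on glutathione-Sepharose. 10 min at ambient temperature, stopped with EDTA. Filter binding and scintillation counting. IC50 by linear regression of percent inhibition.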
Sequence of RAF proto-oncogene serine/threonine-protein kinase (Homo sapiens) (P04049 whole entry, the tested form may be a part): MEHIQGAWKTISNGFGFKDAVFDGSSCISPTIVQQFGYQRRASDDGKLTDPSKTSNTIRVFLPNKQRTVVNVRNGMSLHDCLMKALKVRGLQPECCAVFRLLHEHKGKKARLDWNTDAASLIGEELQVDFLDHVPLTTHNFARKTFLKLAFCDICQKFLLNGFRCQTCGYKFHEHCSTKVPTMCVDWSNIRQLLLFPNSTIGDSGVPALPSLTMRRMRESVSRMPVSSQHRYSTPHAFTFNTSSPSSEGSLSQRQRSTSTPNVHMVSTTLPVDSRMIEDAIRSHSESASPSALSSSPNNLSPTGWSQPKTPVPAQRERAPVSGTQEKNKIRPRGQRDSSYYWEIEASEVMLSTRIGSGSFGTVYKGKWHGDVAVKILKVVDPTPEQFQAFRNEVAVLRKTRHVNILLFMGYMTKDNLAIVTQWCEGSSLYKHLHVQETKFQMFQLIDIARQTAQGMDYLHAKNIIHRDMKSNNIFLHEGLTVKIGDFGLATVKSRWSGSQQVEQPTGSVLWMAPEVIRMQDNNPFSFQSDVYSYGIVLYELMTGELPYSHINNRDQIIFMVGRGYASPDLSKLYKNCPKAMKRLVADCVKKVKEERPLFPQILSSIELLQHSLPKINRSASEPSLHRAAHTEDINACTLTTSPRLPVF

A short description of data set [4]: Tmax in OFA rat at 25 mg/kg, po measured upto 24 hrs by HPLC/UV analysis. It counts as ADME, organism-based. Particulars: in vivo. In short, it runs like this: as §1
Data set [5] can be described thus: Oral bioavailability in OFA rat at 25 mg/kg measured upto 24 hrs by HPLC/UV analysis. The class given is ADME, organism-based. The following applies: in vivo. In short, it runs like this: as §1
Data set [6] is described as follows: Antitumor activity against rat BN472 cell implanted in Brown-Norway rat assessed as T/C ratio at 3 mg/kg, po qd measured upto 14 days. The class given is functional. Particulars: time <= 14 day. A digest of the protocol:
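Female Brown-Norway rats (160-180 g) given 3 mm³ BN472 tumor fragments in mammary fat pads; at about 200 mm², randomized into groups of 7-8 and dosed orally with compound or PEG300 vehicle over 14 days; tumor growth followed, T/C computed; significance by 2-way RM-ANOVA.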

Take `O=C(Nc1cccc(C(F)(F)F)c1)c1cccc2cc(Oc3cc(CO)ncn3)ccc12` [BFH-772]: the T/C in the data set on B16-BL6 worked out at 0.73. In data set [1], the Tmax worked out at 2 h.

`Nc1nccc(Oc2ccc3c(C(=O)Nc4cccc(C(F)(F)F)c4)cccc3c2)n1` returned an AUC/dose in data set [2] of 1.22 µmol·h/L. For the same molecule, the inhibition entry in data set [3] was “Active”. The Tmax in data set [4] was 2 h. In data set [5], the bioavailability amounted to 35%.

Regarding `Nc1nccc(Oc2ccc3c(C(=O)Nc4ccc(F)c(C(F)(F)F)c4)cccc3c2)n1`, the T/C in data set [6] was 0.056.
